pEC50: −log10 of the molar value. Active and inactive are the calls of the source. The rule behind the calls is not given here.
Tests used:
MDCK [1] = test: Inhibition of Pgp-mediated doxorubicine accumulation in MDCK cells assessed as nitreated-Pgp level at 10 uM by immunoprecipitation; type: cell-based; settings: Canis lupus familiaris
[2] = molecular target: Multidrug resistance-associated protein 1 (Homo sapiens, UniProt P33527); test: […] MRP1 expressed in MDCK cells assessed as calcein AM accumulation by fluorescence assay; type: cell-based
Sequence of Multidrug resistance-associated protein 1 (P33527 whole entry): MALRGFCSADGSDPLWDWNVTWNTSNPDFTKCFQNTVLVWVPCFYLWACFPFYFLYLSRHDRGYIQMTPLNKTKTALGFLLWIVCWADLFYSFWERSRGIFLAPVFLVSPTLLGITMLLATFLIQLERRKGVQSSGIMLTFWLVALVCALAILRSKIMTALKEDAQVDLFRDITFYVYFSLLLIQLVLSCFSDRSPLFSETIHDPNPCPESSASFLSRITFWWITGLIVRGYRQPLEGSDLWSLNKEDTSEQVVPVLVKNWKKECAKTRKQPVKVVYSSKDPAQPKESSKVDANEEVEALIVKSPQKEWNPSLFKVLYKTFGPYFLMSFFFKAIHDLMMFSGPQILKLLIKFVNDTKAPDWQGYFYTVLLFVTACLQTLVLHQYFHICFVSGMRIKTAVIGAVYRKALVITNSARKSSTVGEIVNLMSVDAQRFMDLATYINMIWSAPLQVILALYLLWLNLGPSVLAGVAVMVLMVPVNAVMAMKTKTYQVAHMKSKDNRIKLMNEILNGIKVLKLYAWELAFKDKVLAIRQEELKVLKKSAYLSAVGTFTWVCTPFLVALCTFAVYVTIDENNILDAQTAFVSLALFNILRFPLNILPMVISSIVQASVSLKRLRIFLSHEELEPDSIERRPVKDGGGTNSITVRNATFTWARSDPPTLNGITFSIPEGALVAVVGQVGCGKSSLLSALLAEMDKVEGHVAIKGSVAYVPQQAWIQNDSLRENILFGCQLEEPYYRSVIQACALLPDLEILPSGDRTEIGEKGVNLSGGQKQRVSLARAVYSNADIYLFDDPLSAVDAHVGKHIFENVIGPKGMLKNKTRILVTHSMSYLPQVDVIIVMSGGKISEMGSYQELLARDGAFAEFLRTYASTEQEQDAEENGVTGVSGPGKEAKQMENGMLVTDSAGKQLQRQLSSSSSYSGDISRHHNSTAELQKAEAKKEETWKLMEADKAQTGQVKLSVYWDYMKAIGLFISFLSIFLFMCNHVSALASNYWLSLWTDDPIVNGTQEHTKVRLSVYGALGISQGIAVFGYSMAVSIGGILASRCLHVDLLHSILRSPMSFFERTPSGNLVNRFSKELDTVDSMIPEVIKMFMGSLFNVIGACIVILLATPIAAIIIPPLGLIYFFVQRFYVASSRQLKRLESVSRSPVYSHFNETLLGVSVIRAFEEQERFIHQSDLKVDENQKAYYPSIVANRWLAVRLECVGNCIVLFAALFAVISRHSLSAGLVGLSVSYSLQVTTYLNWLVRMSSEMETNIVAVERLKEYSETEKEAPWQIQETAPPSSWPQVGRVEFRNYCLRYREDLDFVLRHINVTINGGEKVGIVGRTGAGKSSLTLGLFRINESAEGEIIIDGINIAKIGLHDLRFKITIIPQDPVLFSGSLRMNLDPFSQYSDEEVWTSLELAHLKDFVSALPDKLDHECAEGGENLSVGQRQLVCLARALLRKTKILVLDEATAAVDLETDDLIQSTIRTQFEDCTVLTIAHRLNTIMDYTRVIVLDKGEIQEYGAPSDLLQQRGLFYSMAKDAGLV
How it was run: (§1)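 MDCK cells overexpressing MRP1 or MDR1 (P-gp) were seeded at 50,000/well and grown to confluence overnight. Compound in medium was added for 30 min at 37°C, then calcein-AM (2.5 µM final, in PBS) for 30 min. Cells were washed 3× with ice-cold PBS and fluorescence read at ex 485/em 535 nm. The increase over untreated basal level was fitted against log[dose] to give EC50.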

[3] = molecular target: ATP-dependent translocase ABCB1 (Homo sapiens, UniProt P08183); test: Inhibition of MDR1 expressed in MDCK cells assessed as calcein AM accumulation by fluorescence assay; type: cell-based; how it was run: as §1
Sequence of ATP-dependent translocase ABCB1 (P08183 whole entry): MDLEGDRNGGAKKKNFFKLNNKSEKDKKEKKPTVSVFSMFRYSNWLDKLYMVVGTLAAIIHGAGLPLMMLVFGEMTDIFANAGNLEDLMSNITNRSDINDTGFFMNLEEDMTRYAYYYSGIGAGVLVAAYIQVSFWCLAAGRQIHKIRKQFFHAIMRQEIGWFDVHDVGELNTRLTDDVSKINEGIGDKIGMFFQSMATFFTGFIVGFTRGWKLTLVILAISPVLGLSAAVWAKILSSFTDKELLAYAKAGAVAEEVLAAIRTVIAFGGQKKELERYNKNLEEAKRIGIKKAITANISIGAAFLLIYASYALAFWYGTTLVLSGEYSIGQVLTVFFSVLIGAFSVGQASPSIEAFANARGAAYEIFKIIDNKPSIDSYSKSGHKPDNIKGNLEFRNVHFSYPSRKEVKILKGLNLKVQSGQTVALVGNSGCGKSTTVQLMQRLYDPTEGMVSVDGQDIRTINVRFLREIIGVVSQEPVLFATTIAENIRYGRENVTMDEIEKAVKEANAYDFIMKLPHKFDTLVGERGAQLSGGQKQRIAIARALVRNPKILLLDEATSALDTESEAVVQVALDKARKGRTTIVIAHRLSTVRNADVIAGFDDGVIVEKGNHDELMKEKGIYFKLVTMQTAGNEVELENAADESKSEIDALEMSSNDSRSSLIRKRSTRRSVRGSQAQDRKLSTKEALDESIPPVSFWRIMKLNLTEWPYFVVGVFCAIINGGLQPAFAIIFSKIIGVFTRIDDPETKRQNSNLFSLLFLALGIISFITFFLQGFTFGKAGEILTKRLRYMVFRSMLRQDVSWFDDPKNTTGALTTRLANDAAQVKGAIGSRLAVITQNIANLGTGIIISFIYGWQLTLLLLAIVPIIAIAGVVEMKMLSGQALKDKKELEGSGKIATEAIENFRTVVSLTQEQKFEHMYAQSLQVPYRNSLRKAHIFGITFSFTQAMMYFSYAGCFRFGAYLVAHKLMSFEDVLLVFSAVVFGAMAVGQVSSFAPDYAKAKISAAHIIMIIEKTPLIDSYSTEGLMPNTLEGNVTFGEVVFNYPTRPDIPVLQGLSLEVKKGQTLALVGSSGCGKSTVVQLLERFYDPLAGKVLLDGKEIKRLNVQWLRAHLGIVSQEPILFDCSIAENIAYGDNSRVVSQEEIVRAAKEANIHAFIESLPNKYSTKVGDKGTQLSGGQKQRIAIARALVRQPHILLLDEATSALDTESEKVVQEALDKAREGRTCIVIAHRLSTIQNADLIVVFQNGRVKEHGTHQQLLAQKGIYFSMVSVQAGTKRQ

MDCK [4] = test: Antiproliferative activity against MDCK cells at 10 uM by MTT assay; type: cell-based, Canis lupus familiaris; settings: dog
How it was run: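 MDCK-MDR1 cells grown in DMEM high glucose with 10% FBS and 2 mM glutamine at 37°C in 5% CO2. Seeded at 20000 cells/well, then treated next day with compound at 10 μM with solvent controls. MTT 0.5 mg/mL added after 24 or 48 h and incubated 3 h at 37°C. Formazan dissolved in DMSO; absorbance read at 570 and 630 nm.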

Compound	Activity (MDCK [1])	pEC50 [2]	pEC50 [3]	Activity (MDCK [4]) [%]
CCCCOc1no[n+]([O-])c1S(=O)(=O)c1ccccc1	Active	5.12	5.65	–
NC(=O)c1no[n+]([O-])c1S(=O)(=O)c1ccccc1	–	4.07	4.30	–
N#Cc1no[n+]([O-])c1-c1ccccc1	–	–	< 4.00	–
[O-][n+]1onc(-c2ccccc2)c1-c1ccccc1	–	–	< 4.00	–
N#Cc1c(S(=O)(=O)c2ccccc2)no[n+]1[O-]	–	4.14	4.26	–
O=S(=O)(c1ccccc1)c1no[n+]([O-])c1-c1ccccc1	–	–	4.34	–
CCC(C)Oc1no[n+]([O-])c1S(=O)(=O)c1ccccc1 (stereo not drawn)	–	4.34	5.65	45
O=S(=O)(c1ccccc1)c1no[n+]([O-])c1S(=O)(=O)c1ccccc1	–	4.82	5.52	–
N#Cc1no[n+]([O-])c1S(=O)(=O)c1ccccc1	–	4.53	5.13	–
COc1c(-c2ccccc2)no[n+]1[O-]	–	–	< 4.00	–
O=S(=O)(c1ccccc1)c1c(Oc2ccccc2)no[n+]1[O-]	–	4.87	4.69	–
CCCCCCOc1no[n+]([O-])c1S(=O)(=O)c1ccccc1	Active	4.92	5.47	–
NC(=O)c1c(S(=O)(=O)c2ccccc2)no[n+]1[O-]	–	–	4.28	–
Nc1no[n+]([O-])c1-c1ccccc1	–	–	< 4.00	–
NC(=O)c1no[n+]([O-])c1-c1ccccc1	–	–	< 4.00	–
Cc1no[n+]([O-])c1-c1ccccc1	–	–	< 4.00	–
CCCCCCOc1nonc1S(=O)(=O)c1ccccc1	–	–	4.49	–

Compound	Activity (MDCK [1])	pEC50 [2]	pEC50 [3]	Activity (MDCK [4]) [%]
CCCCCCCCCCOc1no[n+]([O-])c1S(=O)(=O)c1ccccc1	–	–	5.48	–
O=S(=O)(c1ccccc1)c1c(-c2ccccc2)no[n+]1[O-]	–	–	5.00	–
COc1no[n+]([O-])c1-c1ccccc1	–	–	< 4.00	–
CC(C)Oc1no[n+]([O-])c1S(=O)(=O)c1ccccc1	–	4.20	5.67	30
NC(=O)c1c(-c2ccccc2)no[n+]1[O-]	–	–	< 4.00	–
Nc1c(-c2ccccc2)no[n+]1[O-]	–	–	< 4.00	–
NS(=O)(=O)c1c(-c2ccccc2)no[n+]1[O-]	–	–	< 4.00	–
Cc1c(S(=O)(=O)c2ccccc2)no[n+]1[O-]	–	–	< 4.00	–
Cc1no[n+]([O-])c1S(=O)(=O)c1ccccc1	–	–	4.55	–
CC1(C)CCC(C)(C)c2cc(-c3cc(-c4ccc(C(=O)O)cc4)no3)ccc21	–	–	5.82	–
CCCCCCCCOc1no[n+]([O-])c1S(=O)(=O)c1ccccc1	–	–	5.34	–
CCCCOc1nonc1S(=O)(=O)c1ccccc1	–	–	4.30	–
Cc1c(-c2ccccc2)no[n+]1[O-]	–	–	< 4.00	–
NS(=O)(=O)c1no[n+]([O-])c1-c1ccccc1	–	–	< 4.00	–
CCOc1no[n+]([O-])c1S(=O)(=O)c1ccccc1	–	4.31	4.92	–
O=[N+]([O-])c1c(-c2ccccc2)n[o+]n1[O-]	–	4.35	4.28	–

Source: ChEMBL document CHEMBL1212912, “Phenylsulfonylfuroxans as modulators of multidrug-resistance-associated protein-1 and P-glycoprotein” (J Med Chem, 2010)
